# Laboratory results taken from article PMC8853703 (Chemical research in toxicology, 2021).
# What was measured:
# Assay type in all cases: cell-based, porcine
# LLC-PK1 cells [1] = assay: JC-10 mitochondrial transmembrane potential assay; details: for effect of cisplatin on ΔΨm: CDDP 20 μM alone
# LLC-PK1 cells [2] = assay: CM-H2DCFDA general reactive oxygen species quantitation assay; details: CDDP 20 μM alone, 24 h
# Procedure, shortened: (§1)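 LLC-PK1 cells (M199, 10% FBS, 1% PS; 37 °C, 5% CO2) were seeded at 1×10^4 cells/well overnight. Probe loading was 5 μM CM-H2DCFDA for 30 min (general ROS) or 2.5 μM MitoSOX Red for 10 min (mitochondrial superoxide), then 3 PBS washes. […] After PBS washes, fluorescence was read in PBS at Ex/Em 485/535 nm (DCF) or 510/580 nm (MitoSOX). Three independent experiments.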
# caspase-3 = assay: Caspase-3 activity assay; details: CDDP 20 μM alone, 24 h
# LLC-PK1 cells [3] = assay: MitoSOX Red mitochondrial superoxide detection assay; details: CDDP 20 μM alone, 24 h
# Procedure, shortened: as §1
# caspase-9 = assay: Caspase-9 activity assay; details: CDDP 20 μM alone, 24 h
# Procedure, shortened: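 Supernatant was mixed 1:1 with HEPES pH 7.4 caspase buffer (CHAPS, glycerol, EDTA, 10 mM DTT) holding 100 μM Ac-LEHD-pNA. Incubation was 90 min at 37 °C, read as absorbance at 400 nm, with activity normalised to BCA total protein.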
Structure (SMILES),ΔΨm with positive control (LLC-PK1 cells [1]; FCCP 10 μM),effect of cisplatin on ΔΨm (LLC-PK1 cells [1]; 6 h),effect of cisplatin on ΔΨm (LLC-PK1 cells [1]; 24 h),effect of cisplatin on ΔΨm (LLC-PK1 cells [1]; 48 h),effect of cisplatin on general ROS (LLC-PK1 cells [2]),effect of cisplatin on caspase-3 activity (caspase-3),effect of cisplatin on O2•− generated in mitochondria (LLC-PK1 cells [3]),effect of cisplatin on caspase-9 activity (caspase-9)
"N#CC(C#N)=NNc1ccc(OC(F)(F)F)cc1 [FCCP, Carbonyl cyanide-p-trifluoromethoxyphenylhydrazone]",depolarized ΔΨm,,,,,,,
"N.N.[Cl][Pt][Cl] [cisplatin, cis-Diamminedichloroplatinum (II), reference compound]",,not significantly affected,substantial loss of the ΔΨm,nearly complete gradient collapse,increased,greatly elevated,increased,greatly elevated
